# In PubChem BioAssay AID686992 (Broad Institute, 2013):
# Screen size: about 260,000 compounds; about 960 (0.37%) were called active.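 The calls were made as follows: active = mean E-selectin-positive cell signal at least 10% of the positive control, reached in at least 60% of replicates, without over 20% cell loss; inconclusive = no rule given, readout overlaps actives, possibly toxicity-flagged; inactive = the rest, including those meeting only one limit.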 This excerpt belongs to a sample that is enriched for actives.
# Target: E-selectin (Homo sapiens) (UniProt P16581)
# Sequence (P16581 whole entry, looked up): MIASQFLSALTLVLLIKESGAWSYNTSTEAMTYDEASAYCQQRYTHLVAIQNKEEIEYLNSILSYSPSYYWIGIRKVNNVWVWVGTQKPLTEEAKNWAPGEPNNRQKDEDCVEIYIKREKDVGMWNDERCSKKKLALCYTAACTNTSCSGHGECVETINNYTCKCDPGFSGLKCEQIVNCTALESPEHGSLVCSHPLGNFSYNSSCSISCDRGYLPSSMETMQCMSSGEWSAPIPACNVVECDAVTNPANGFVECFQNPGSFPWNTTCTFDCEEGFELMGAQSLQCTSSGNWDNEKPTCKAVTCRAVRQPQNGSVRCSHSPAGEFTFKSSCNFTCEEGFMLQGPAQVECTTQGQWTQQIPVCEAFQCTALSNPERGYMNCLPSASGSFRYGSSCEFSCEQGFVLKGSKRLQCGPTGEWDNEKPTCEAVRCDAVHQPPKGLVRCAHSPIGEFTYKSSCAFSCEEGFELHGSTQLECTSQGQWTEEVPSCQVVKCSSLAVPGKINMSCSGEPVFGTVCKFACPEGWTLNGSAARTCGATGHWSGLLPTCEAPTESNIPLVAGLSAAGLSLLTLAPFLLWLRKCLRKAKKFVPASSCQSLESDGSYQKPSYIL
# Assay: inducers of endothelial E-selectin expression – imaging, HUVEC, immunofluorescence imaging, single point, primary screen (AID 686992);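 also: signal is the percent of cells scored E-selectin positive by PE staining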
# Conditions: at 7.58 µM, hits give high values, normalized: neutral wells 0, TNF-alpha wells 100
# Procedure, shortened: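 Assay system: HUVEC, human umbilical vein endothelial cells / Amount: 3,000 HUVEC/well / Controls: TNF-alpha positive control, DMSO neutral control / Compound dosing: single concentration / Medium: EGM-2 over gelatin coat / Evaluation: percent E-selectin-positive cells / Signal: immunofluorescence imaging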
row,Compound,activation
1,CCNC(=O)CC1C(=O)N(c2ccc(OC)cc2)C(=O)N1CCOC (configuration not stated),35.7% (active)
2,CC(C)NC(=O)N(C)C[C@H]1Oc2ccc(NC(=O)CCC(F)(F)F)cc2CC(=O)N([C@@H](C)CO)C[C@@H]1C,50.4% (active)
3,CCOC(=O)[C@]12CCC=C1N(Cc1ccco1)C(=O)[C@H](CC(=O)NCc1cccc(C(F)(F)F)c1)C2,-0.145% (inactive)
4,CS(=O)(=O)N1[C@H](CO)[C@H](c2ccccc2)C12CN(C(=O)C1CC1)C2,0.098% (inactive)
5,C[C@H](CO)N1C[C@H](C)[C@@H](CN(C)Cc2ccc(C(F)(F)F)cc2)Oc2ccc(NC(=O)CCC(F)(F)F)cc2C1=O,63.1% (active)
6,CCC(=O)Nc1ccc2c(c1)C(=O)N(C)[C@@H]1CC[C@@H](CC(=O)NCCN3CCCCC3)O[C@@H]1CO2,-0.0795% (inactive)
7,CCOC(=O)C(=Cc1ccccc1)C(=O)c1ccccc1,-0.023% (inactive)
8,COc1cccc(-c2cc3nc(NCCOc4ccccc4Cl)n(C)c(=O)c3s2)c1,-0.11% (inactive)
9,CO[C@H]1CN(C)C(=O)c2ccc(NC(=O)CC(F)(F)F)cc2OC[C@H](C)N(C(=O)C2CC2)C[C@H]1C,-0.112% (inactive)
10,O=C(NCCN1CCOCC1)c1ccc2c(c1)N(Cc1cccc(Cl)c1)C(=O)c1ccccc1S2(=O)=O,0.148% (inactive)
11,CC(C)NC(=O)Nc1ccc2c(c1)C(=O)N([C@@H](C)CO)C[C@@H](C)[C@H](CN(C)Cc1ccc(C(=O)O)cc1)O2,56.9% (active)
12,COc1ccc(NC(=O)Nc2ccc3c(c2)C(=O)N([C@@H](C)CO)C[C@H](C)[C@@H](CN(C)S(=O)(=O)c2ccc(Cl)cc2)O3)cc1,8.29% (inactive)
13,C[C@@H]1CN([C@H](C)CO)C(=O)c2cccc(NC(=O)Nc3cccc4ccccc34)c2O[C@@H]1CN(C)C(=O)Nc1cccc2ccccc12,-0.224% (inactive)
14,NC(=S)NN=Cc1ccc(OC(=O)COc2cc(Cl)c(Cl)cc2Cl)cn1,0.0825% (inactive)
15,CN1C(=O)c2cc(NC(=O)C3CCCC3)ccc2OC[C@H]2O[C@H](CC(=O)NCc3ccccc3F)CC[C@H]21,0.0215% (inactive)
16,CCN1C(=O)N[C@@H]2C[C@H](C(=O)N3CCCC3)[C@H](C)[C@H](c3ccccc3)C[C@@H]21,-0.199% (inactive)
17,N#C[C@@H]1[C@@H](c2ccccc2)[C@H](CO)N1C(=O)c1cc(Cl)cc(Cl)c1,0.0965% (inactive)
18,COc1cc(OC)cc(-c2cc3ccc(F)cc3cn2)c1,0.221% (inactive)
19,COc1ccc(-c2ccccc2C2Cc3nnccc3CN2C(=O)Nc2ccccc2)cc1 (configuration not stated),-0.134% (inactive)
20,CCCc1ccc(OCCNC(=O)c2ccccc2Br)cc1,0.473% (inactive)
21,O=C(Cc1ccc(-n2c(=O)c3sccc3n(Cc3ccc(F)cc3)c2=O)cc1)NCc1ccco1,159% (active)

row,Compound,activation
1,Cc1coc2cc3oc(=O)c(CCC(=O)O)c(C)c3cc12,0.29% (inactive)
2,Cc1ccc(Nc2nc(Cl)c(C=O)s2)cc1,48.9% (active)
3,CCC(=O)Nc1ccc2c(c1)OC[C@H](C)N(CC1CCOCC1)C[C@@H](C)[C@@H](OC)CN(C)C2=O,0.195% (inactive)
4,COC(=O)C[C@H]1CC[C@H]2[C@@H](COc3ccc(NC(=O)Nc4cccc(F)c4)cc3C(=O)N2C)O1,-0.114% (inactive)
5,O=C(c1ccccn1)N1CC2(C1)[C@@H](c1ccccc1)[C@@H](CO)N2C(=O)C1CCCCC1,1.98% (inactive)
6,O=C1[C@@H](c2ccccc2)[C@@H](c2ccccc2)N1c1ccccc1,-0.064% (inactive)
7,COc1ccc(CCCNC(=O)C2Cc3c(-c4cccc(C(N)=O)c4)ccnc3O2)cc1 (configuration not stated),0.751% (inactive)
8,CCNS(=O)(=O)c1ccc(CCC(=O)N2CCN(c3ccc(OC)cc3)CC2)cc1,31.3% (active)
9,CC(C)C[C@H]1CN([C@@H](CC(C)C)CN2CCC[C@@H]2CN2C(=O)C(=O)NC[C@@H]2Cc2ccccc2)C(=O)C(=O)N1CCc1ccccc1,0.726% (inactive)
10,COc1ccccc1-c1ccc([C@H]2[C@H](CO)N(C(=O)C3CC3)C23CN(C(C)=O)C3)cc1,-0.188% (inactive)
11,O=C(c1ccccc1)N1C[C@@H]2[C@H](c3ccccc31)[C@@H](CO)N2Cc1cc(F)ccc1F,0.162% (inactive)
12,CCCC(=O)Nc1ccc2c(c1)C(=O)N(C)[C@@H]1CC[C@H](CC(=O)Nc3cn(C)nc3C)O[C@H]1CO2,-0.018% (inactive)
13,C[C@@H]1CN([C@H](C)CO)C(=O)c2c(c3ccccc3n2C)-c2ccccc2CO[C@@H]1CN(C)Cc1ccccc1C(F)(F)F,30.5% (active)
14,CCCCSCCCNC(=O)C1CCC(CNS(=O)(=O)c2ccc(NC(C)=O)cc2)CC1 (configuration not stated),58.2% (active)
15,CCC(C)CN1C(=O)CSCC1(C)C(=O)NCc1ccccc1 (configuration not stated),0.0415% (inactive)
16,CC(=O)OCC1(O)CC23CCC4c5ccoc5CCC4(C)C2CCC1C3 (configuration not stated),0.708% (inactive)
17,O=C(NC1CCCC1)[C@@H]1[C@@H](CO)[C@@H]2Cn3c(ccc(-c4ccc(F)cc4)c3=O)[C@H]1N2Cc1cocn1,0.192% (inactive)
18,O=C(Nc1ccc(Br)cc1)c1cc(S(=O)(=O)Nc2ccccn2)ccc1Cl,0.225% (inactive)
19,O=C(Nc1ccc(S(=O)(=O)N2CCCCC2)cc1)C1CC(=O)N(c2ccc(F)cc2)C1 (configuration not stated),-0.119% (inactive)
20,COc1cccc2c1C(=O)c1c(O)c3c(c(O)c1C2=O)CC(O)(C(C)=NNC(=O)c1ccc(Cl)c(Cl)c1)CC3OC1CC(N)C(O)C(C)O1 (configuration not stated),160% (active)
21,COc1ccc(C(C)(O)c2nc(-c3cc(F)cc(F)c3)cs2)cc1 (configuration not stated),0.357% (inactive)
